From ChEMBL document CHEMBL1151765, “Rational design of substituted diarylureas: a scaffold for binding to G-quadruplex motifs” (J Med Chem, 2008)
The source made the active and inactive calls. No cut-off for these calls is given here.

Experiments:
[1] = Stabilization of d[G3(T2AG3)3] sequence of F21T telomeric G-quadruplex DNA assessed as change in melting temperature at 1 uM by FRET assay
Outline: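 Dual-labelled oligo (5′-FAM, 3′-TAMRA) at 400nM in FRET buffer (60mM KCl, K cacodylate, pH 7.4), heated to 85 °C for 10 min, cooled to room temperature. Ligand added from DMSO dilution. Excitation 450–495nm, emission 515–545nm, read every 0.5 °C from 30–100 °C. ΔTm from four experiments: averaged ligand Tm minus averaged buffer-control Tm, ± maximum sd.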

A549 [2] = experiment: Cytotoxicity against human A549 cells after 96 hrs by SRB assay; format: functional, cell-based; details: A549, 96 h
A549 [3] = experiment: Selectivity ratio of IC50 for human A549 cells to IC50 for human WI38 cells
[4] = Cytotoxicity against human WI38 cells after 96 hrs by SRB assay; format: cell-based; details: WI-38, 96 h
[5] = Stabilization of d[AGAG3AG2GCGCTG3AG2AG3GCT] sequence of c-kit1 G-quadruplex DNA assessed as change in melting temperature at 1 uM by FRET assay
Outline: (§1)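 Dual-labelled FAM/TAMRA oligos at 400nM in 60mM KCl potassium cacodylate buffer, pH 7.4, heated to 85 °C for 10 min, then cooled. Ligand added to 1µM; buffer alone as negative control. Excitation 450–495nm, emission read at 515–545nm every 0.5 °C from 30–100 °C. ΔTm is ligand Tm minus control Tm, from four experiments ± maximum sd; c-kit1 curves fitted to sigmoids.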

MCF7 [6] = experiment: Cytotoxicity against human MCF7 cells after 96 hrs by SRB assay; format: functional, cell-based; details: MCF7, 96 h
[7] = Stabilization of d[C3G3CG3CGCGAG3AG4AG2] sequence of c-kit2 G-quadruplex DNA assessed as change in melting temperature at 1 uM by FRET assay; outline: as §1
[8] = Stabilization of d[G3(T2AG3)3] sequence of F21T telomeric G-quadruplex DNA assessed as change in melting temperature at 1 uM by FRET assay relative to BRACO-19 in presence of calf thymus DNA
Outline: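 F21T FRET melting with ligand at 1µM in the presence of calf thymus DNA competitor at increasing bp concentrations. Retained stabilization, from three experiments, normalized to the ligand's ΔTm with no competitor (100%) ± normalized sd.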

MCF7 [9] = experiment: Selectivity ratio of IC50 for human MCF7 cells to IC50 for human WI38 cells
[10] = Stabilization of d[(TA)2GC(TA)2T6(TA)2]GC(TA)2 sequence of duplex DNA assessed as change in melting temperature at 1 uM by FRET assay; outline: as §1

O=C(CCCN1CCCC1)Nc1cccc(NC(=O)c2cccc(NC(=O)Nc3cccc(C(=O)Nc4cccc(NC(=O)CCCN5CCCC5)c4)c3)c2)c1
change in melting temperature (ΔTm) [1]: 13.6 °C | IC50 (A549 [2]): > 50 µM | Ratio IC50 (A549 [3]): 0.5 | IC50 [4]: 26.4 µM | change in melting temperature (ΔTm) [5]: 7.8 °C | IC50 (MCF7 [6]): 49.6 µM | change in melting temperature (ΔTm) [7]: 16.3 °C | Activity [8]: Active

O=C(CCCN1CCCC1)Nc1cccc(NC(=O)c2ccc(NC(=O)Nc3ccc(C(=O)Nc4cccc(NC(=O)CCCN5CCCC5)c4)cc3)cc2)c1
Ratio IC50 (MCF7 [9]): 1.3 | change in melting temperature (ΔTm) [1]: 3.3 °C | IC50 (A549 [2]): 19.4 µM | Ratio IC50 (A549 [3]): 1.3 | IC50 [4]: > 25 µM | IC50 (MCF7 [6]): 19.5 µM | change in melting temperature (ΔTm) [7]: 6.5 °C | change in melting temperature (ΔTm) [10]: 5.5 °C

O=C(CCN1CCCC1)Nc1cccc(NC(=O)c2cccc(NC(=O)Nc3cccc(C(=O)Nc4cccc(NC(=O)CCN5CCCC5)c4)c3)c2)c1
change in melting temperature (ΔTm) [1]: 14.1 °C | IC50 (A549 [2]): > 50 µM | Ratio IC50 (A549 [3]): 0.4 | IC50 [4]: 19.5 µM | change in melting temperature (ΔTm) [5]: 6.7 °C | IC50 (MCF7 [6]): 14.4 µM | change in melting temperature (ΔTm) [7]: 15.3 °C | change in melting temperature (ΔTm) [10]: 2.8 °C | Activity [8]: Active

O=C(CN1CCCC1)Nc1cc(NC(=O)Nc2cc(NC(=O)CN3CCCC3)cc(C(=O)Nc3ccccc3)c2)cc(C(=O)Nc2ccccc2)c1
Ratio IC50 (MCF7 [9]): 0.6 | change in melting temperature (ΔTm) [1]: 13.6 °C | IC50 (A549 [2]): > 50 µM | Ratio IC50 (A549 [3]): 0.3 | IC50 [4]: 13.8 µM | change in melting temperature (ΔTm) [5]: 5.3 °C | IC50 (MCF7 [6]): 21.9 µM | change in melting temperature (ΔTm) [7]: 8.7 °C | Activity [8]: Active

O=C(CN1CCCC1)Nc1cccc(NC(=O)c2cccc(NC(=O)Nc3cccc(C(=O)Nc4cccc(NC(=O)CN5CCCC5)c4)c3)c2)c1
change in melting temperature (ΔTm) [1]: 6.8 °C | IC50 (A549 [2]): > 50 µM | Ratio IC50 (A549 [3]): 0.5 | IC50 [4]: 22.8 µM | change in melting temperature (ΔTm) [5]: 3.4 °C | IC50 (MCF7 [6]): 34.1 µM | change in melting temperature (ΔTm) [7]: 10.5 °C | change in melting temperature (ΔTm) [10]: 0.3 °C | Activity [8]: Active

O=C(CN1CCCC1)Nc1ccc(NC(=O)c2ccc(NC(=O)Nc3ccc(C(=O)Nc4ccc(NC(=O)CN5CCCC5)cc4)cc3)cc2)cc1
IC50 (A549 [2]): > 25 µM | Ratio IC50 (A549 [3]): 1 | IC50 [4]: > 25 µM | IC50 (MCF7 [6]): > 25 µM

O=C(CCN1CCOCC1)Nc1ccc(NC(=O)c2cccc(NC(=O)Nc3cccc(C(=O)Nc4ccc(NC(=O)CCN5CCOCC5)cc4)c3)c2)cc1
change in melting temperature (ΔTm) [1]: 1 °C | IC50 (A549 [2]): > 50 µM | IC50 [4]: > 50 µM | IC50 (MCF7 [6]): 40.6 µM | change in melting temperature (ΔTm) [7]: 1.3 °C | change in melting temperature (ΔTm) [10]: 0.2 °C

O=C(CCCN1CCCC1)Nc1cc(NC(=O)Nc2cc(NC(=O)CCCN3CCCC3)cc(C(=O)Nc3ccccc3)c2)cc(C(=O)Nc2ccccc2)c1
change in melting temperature (ΔTm) [1]: 12.3 °C | IC50 (A549 [2]): 30.6 µM | Ratio IC50 (A549 [3]): 0.4 | IC50 [4]: 11 µM | change in melting temperature (ΔTm) [5]: 6.3 °C | IC50 (MCF7 [6]): 24.2 µM | change in melting temperature (ΔTm) [7]: 11.7 °C | change in melting temperature (ΔTm) [10]: 0.5 °C | Activity [8]: Active

O=C(CCN1CCCC1)Nc1cc(NC(=O)Nc2cc(NC(=O)CCN3CCCC3)cc(C(=O)Nc3ccccc3)c2)cc(C(=O)Nc2ccccc2)c1
Ratio IC50 (MCF7 [9]): 0.5 | change in melting temperature (ΔTm) [1]: 13.3 °C | IC50 (A549 [2]): 41.5 µM | Ratio IC50 (A549 [3]): 0.4 | IC50 [4]: 16.2 µM | change in melting temperature (ΔTm) [5]: 4.9 °C | IC50 (MCF7 [6]): 32.4 µM | change in melting temperature (ΔTm) [7]: 12.9 °C | Activity [8]: Active

CN(C)CCC(=O)Nc1ccc(NC(=O)c2cccc(NC(=O)Nc3cccc(C(=O)Nc4ccc(NC(=O)CCN(C)C)cc4)c3)c2)cc1
change in melting temperature (ΔTm) [1]: 12.3 °C | IC50 (A549 [2]): > 50 µM | Ratio IC50 (A549 [3]): 1 | IC50 [4]: > 50 µM | change in melting temperature (ΔTm) [5]: 2.9 °C | IC50 (MCF7 [6]): 12.2 µM | change in melting temperature (ΔTm) [7]: 13.6 °C | change in melting temperature (ΔTm) [10]: 0.1 °C | Activity [8]: Active
